Activity calls are given as the source filed them. The rule behind the calls is not given here.
Tested on: Mycobacterium tuberculosis
Assay: Induction of membrane disruption in Mycobacterium bovis BCG ATCC 35734 harboring piniBAC-RFP assessed as increase in iniBAC cluster transactivation up to 100 uM after 24 hrs by RFP-based fluorescence assay
Assay type: functional, organism-based
Details: BCG str. ATCC 35743
Summary of the method: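 Recombinant M. bovis carrying iniBAC promoter-driven RFP treated 24 h with 0.4–100 μM; promoter induction read as RFP fluorescence; isoniazid as positive control.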

| Compound | Activity |
| --- | --- |
| COc1cccc2ccn(CCCCC[P+](c3ccccc3)(c3ccccc3)c3ccccc3)c12.[I-] | inactive |
| NNC(=O)c1ccncc1 | Active |
